Most compounds without a hit are left out; they make up all but 0.44% or so of the library.
FN deposition inh = fibronectin deposition inhibition. AH1F fibroblasts, Alexa488-fibronectin deposition fluorescence, overnight. inhibition, % at 12.6 µM. hit rate 0.086% among 350,000. AID 743247;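 active = mean inhibition across replicates of 30% or more, regardless of how many single replicates reach that level; inconclusive = mean under 30% yet at least half of replicates reach 30%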
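Assay system: AH1F fibroblast monolayer, labelled fibronectin deposition. Amount: 10000 cells per well. Also added: labelled fibronectin 24 nM. Compound: single-point pinned compound. Incubation: cell attachment 1 h, compound and FN exposure overnight. Detection: fluorescence after three HBSS washes, excitation 485 nm, emission 525 nm. Read-out: inhibition of fibronectin deposition signal.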
ERp5 inh = blocks human ERp5 reductase activity on insulin | AID 651711 | hit rate 0.05% among 350,000 | ERp5 insulin aggregation, absorbance 650 nm, 90 min | inhibition, % at 9.99 µM;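 active = mean replicate inhibition above about 25%, with every replicate also reaching it, limit read from the data, passing the limit was not always enough; inconclusive = only one of those two criteria met; inactive = neither criterion met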
Target sequence (Q15084 whole entry, looked up): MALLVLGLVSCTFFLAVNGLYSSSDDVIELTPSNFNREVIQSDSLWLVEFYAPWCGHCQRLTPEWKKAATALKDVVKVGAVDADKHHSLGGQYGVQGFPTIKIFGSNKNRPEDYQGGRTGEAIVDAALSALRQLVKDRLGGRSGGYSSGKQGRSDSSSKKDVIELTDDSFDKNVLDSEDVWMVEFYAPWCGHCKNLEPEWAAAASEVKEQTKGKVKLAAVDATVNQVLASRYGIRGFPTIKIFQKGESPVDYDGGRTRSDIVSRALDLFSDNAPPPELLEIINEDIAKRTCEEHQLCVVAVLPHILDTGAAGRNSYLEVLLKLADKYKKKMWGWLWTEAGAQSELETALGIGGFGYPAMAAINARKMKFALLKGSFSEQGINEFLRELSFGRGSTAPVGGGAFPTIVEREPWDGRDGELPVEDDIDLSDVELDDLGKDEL
PDI turbidity = inhibitors of human protein disulfide isomerase. P07237. PDI insulin aggregation turbidity, A650, 90 min. inhibition, % at 10 µM. hit rate 0.052% among 350,000. AID 588391;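 active = mean inhibition across replicates of 30% or more, whatever share of single replicates reach that level; inconclusive = mean inhibition below 30% while every single replicate reaches 30%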
RAD54 inh = inhibitors of human RAD54 branch migration; Q92698; inhibition, % at 10.4 µM; RAD54 Holliday junction branch migration, FAM/BHQ fluorescence; hit rate 0.14% among 360,000; AID 602329;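 active = mean normalized replicate activity at least 40 and at least half of replicates scoring 40 or more; inconclusive = only one of the two criteria met; inactive = mean below 40 and under half of replicates reaching 40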;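 also: inhibitors cause a drop in the FAM fluorescence signal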
PglD inh = PglD (C. jejuni) enzyme inhibition. inhibition, % at 12.5 µM. purified PglD enzyme, DTNB colorimetric CoA detection. hit rate 0.098% among 360,000; in the data active = inhibition above about 16%, passing the limit was not always enough; inconclusive = no clear call, values can overlap the other calls
S100A4 MyoIIA = inhibitors of human S100A4 binding to myosin IIA peptide; inhibition, % at 10.7 µM; S100A4/TAMRA-MyoIIA peptide fluorescence polarization; hit rate 0.14% among 360,000; AID 652163;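 active = mean inhibition of at least 70% across replicates, with every replicate also reaching that level; inconclusive = mean inhibition reaches 70% but some replicates fall short; inactive = mean inhibition below 70%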
Target sequence (P26447 whole entry, looked up): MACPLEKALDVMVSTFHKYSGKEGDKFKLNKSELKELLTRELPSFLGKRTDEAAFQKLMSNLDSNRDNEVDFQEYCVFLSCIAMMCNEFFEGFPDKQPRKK
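Material: human S100A4 monomer with TAMRA-labelled myosin IIA peptide; buffer or medium: HEPES pH 7.2 with CaCl2, KCl, NaCl, DTT, Triton; compound dosing: one concentration per compound; schedule: 5 min incubation before reading; benchmarks: neutral control DMSO, positive control TFP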
Numbers stand for hits; i = inactive; ? = inconclusive; nt = not tested or not shown; ! = a repeat was not active.

SMILES	FN deposition inh	ERp5 inh	PDI turbidity	RAD54 inh	PglD inh	S100A4 MyoIIA
Cc1cc2ccccc2n1CCNC(=O)c1ccc(S(=O)(=O)N2CCCCC2)cc1	i	i	nt	i	i	124
CCCCNC(=O)Nc1nc2ccccc2s1	i	i	i	nt	nt	i
CC(=O)Nc1ccc(NC(=O)c2nc(S(=O)(=O)Cc3ccccc3)ncc2Cl)cc1	51.2	i	i	i	i	i
CN1c2ccc(-c3ccc(F)cc3)cc2[C@@H]2[C@@H](CCN2C(=O)Nc2ccc(F)cc2)[C@@H]1CO	i	nt	nt	i	i	nt
CNC[C@H]1Oc2ccc(NC(C)=O)cc2CC(=O)N(C)C[C@H]1C	i	nt	nt	nt	nt	nt
CCC(=O)N1[C@@H]2c3ccc(-c4ccncc4)c(=O)n3C[C@H]1[C@H](CO)[C@H]2C(=O)NC1Cc2ccccc2C1	nt	i	nt	i	i	154.3
C[C@@H]1CCCCO[C@@H](CN(C)C(=O)Nc2cccc3ccccc23)[C@H](C)CN([C@@H](C)CO)C(=O)c2cc(NC(=O)C3CCCCC3)ccc2O1	nt	i	nt	i	i	116.7
C[C@H]1CN(C)C(=O)c2cccc(N)c2O[C@H]1CN(C)S(C)(=O)=O	i	nt	nt	nt	nt	nt
COc1ccc(NC(=O)Nc2cccc3c2O[C@H](CN(C)Cc2ccc4c(c2)OCO4)[C@@H](C)CN([C@H](C)CO)C3=O)cc1	nt	i	nt	i	i	i
CCOc1cc(/C=C2\CCCc3c2nc2ccccc2c3C(=O)O)ccc1OC	i	i	i	i	i	80.0
CO[C@@H](CN(C)C(=O)c1ccc2c(c1)OCO2)[C@@H](C)CN([C@@H](C)CO)S(=O)(=O)c1ccc(C)cc1	i	i	nt	i	i	i
COc1ccc2c3c(n(C)c2c1)[C@@H](CO)N(C(=O)C1CC1)CC31CCN(CC2CCCC2)CC1	nt	i	nt	nt	nt	i
CC(=O)Nc1cccc(-c2ccnc3c2CC(C)(C(=O)Nc2cccc(C(F)(F)F)c2)O3)c1 (stereo unspecified)	30.4	i	i	i	i	i
Cc1c(-n2cc(C(=O)c3ccccc3O)cc(C#N)c2=O)c(=O)n(-c2ccccc2)n1C	i	nt	88.8	i	i	nt
COc1ccc(C#Cc2ccc([C@H]3[C@@H](CO)N4CCCCN(C(=O)Nc5cccc(F)c5)C[C@H]34)cc2)cc1	nt	nt	nt	50.7	i	nt
O=C(CN1C(=O)COc2ccccc21)NCCN1CCOCC1	i	i	i	i	i	i
C[C@H]1CN([C@@H](C)CO)C(=O)Cc2cc(NC(=O)Nc3cccc4ccccc34)ccc2O[C@H]1CN(C)Cc1ccc(C(F)(F)F)cc1	nt	69	nt	i	i	i
Cc1ccc(S(=O)(=O)N[C@H]2C=C[C@@H](CC(=O)O)O[C@@H]2CO)cc1	nt	i	nt	i	i	i
CC(C)C#Cc1ccc([C@H]2[C@@H](CO)N(C(=O)c3cccc(F)c3)[C@H]2C#N)cc1	nt	i	nt	i	i	108.6
Cc1ccc(-c2ccc3c(c2)O[C@H](CN(C)CC2CC2)[C@H](C)CN([C@H](C)CO)S3(=O)=O)cc1	nt	i	nt	i	i	i
NC(=O)c1csc(-c2ccncc2)n1	i	nt	i	i	i	nt
Cn1c(C(=O)NCCN2CCN(Cc3ccccc3)CC2)cc2c(=O)n(C)c3ccccc3c21	i	i	nt	i	i	i
Cn1cc(SCC(=O)NC2CCCC2)c2ccccc21	i	i	i	i	i	87.3
CNC(=O)C[C@H]1CC[C@@H]2[C@@H](COc3ccc(NC(=O)c4cscn4)cc3C(=O)N2C)O1	i	nt	nt	i	i	nt
C[C@H]1CCCCO[C@@H](CN(C)Cc2ccccc2)[C@@H](C)CN([C@@H](C)CO)C(=O)c2cc(NC(=O)Nc3cccc4ccccc34)ccc2O1	i	i	nt	i	i	i
SMILES	FN deposition inh	ERp5 inh	PDI turbidity	RAD54 inh	PglD inh	S100A4 MyoIIA
Cc1ccc(/C=N/Nc2nnc(Cl)c3ccccc23)cc1	i	i	i	i	i	i
Fc1ccc2[nH]c3c(N4CCc5ccccc5C4)ncnc3c2c1	i	i	i	i	i	i
Cc1c(NC(=O)c2ccc3nsnc3c2)cccc1[N+](=O)[O-]	32.8	nt	i	i	i	i
O=C(NCc1ccc2c(c1)OCO2)c1nc(S(=O)(=O)Cc2ccccc2F)ncc1Cl	32.9	i	i	i	i	i
COC1=CC(=O)c2nc(Cl)ccc2C1=O	i	i	nt	nt	nt	i
C[C@H]1CN([C@@H](C)CO)C(=O)c2cccc(NC(=O)c3ccc(-c4nccs4)cc3)c2O[C@@H]1CN(C)C	i	i	nt	i	20.8	i
CC1CCCN(Cc2c(O)ccc3c4c(c(=O)oc23)CCCC4)C1 (stereo unspecified)	31.1	i	i	i	i	i
O=C(NC1CCCC1)[C@@H]1[C@@H](CO)[C@@H]2Cn3c(ccc(-c4cccnc4)c3=O)[C@H]1N2CC1CC1	nt	27.7	nt	i	i	nt
C[C@@H]1CN([C@H](C)CO)C(=O)Cc2cc(NC(=O)Nc3cccc4ccccc34)ccc2O[C@H]1CN(C)Cc1ccc(C(F)(F)F)cc1	nt	i	nt	i	i	i
N#Cc1c(N)n(C2OC(CO)C(O)C2O)c2ncnc(N)c12 (stereo unspecified)	34.2	i	i	nt	nt	i
CCCCNC(=O)c1cc2c(-c3ccc(Cl)cc3)nn(C)c2s1	i	i	i	i	i	i
C/C=C/c1ccc([C@H]2[C@@H](CO)N(CC3CCCC3)[C@H]2CNC(C)=O)cc1	i	i	nt	nt	nt	i
Cn1c(C(=O)NCCCN2CCN(c3ccccc3F)CC2)cc2c(=O)n(C)c3ccccc3c21	i	i	nt	i	i	i
O=C(CC(F)(F)F)N1C[C@@H]2[C@H](c3ccccc31)[C@@H](CO)N2C(=O)c1cccnc1	nt	i	nt	i	i	i
CC(=O)c1ccc(Nc2cc(C)nc3c(C)cc(C)cc23)cc1	i	i	i	nt	nt	i
Cc1cccc(NC(=S)N/N=C2\CC(C)(C)Oc3ccc(O)cc32)c1	39	i	i	nt	nt	i
C[C@H]1CCCCO[C@H](CN(C)Cc2ccc(C(F)(F)F)cc2)[C@@H](C)CN([C@@H](C)CO)C(=O)c2cc(NC(=O)Nc3ccc4c(c3)OCO4)ccc2O1	nt	i	nt	i	i	153.3
Nc1cc(-c2ccncc2)c[nH]c1=O	i	i	i	i	i	151.7!
CCOC(=O)N1CCN(C(=S)Nc2ccc3nc(N4CCN(CC)CC4)cc(C)c3c2)CC1	i	i	i	i	i	i
CC(=O)c1ccc(OCc2cc(C(=O)N3CCCCC3c3cccnc3)no2)cc1 (stereo unspecified)	i	i	33.5	i	i	i
C/C=C/c1ccc2c(c1)O[C@@H](CN(C)C(=O)CN(C)C)[C@H](C)CN([C@H](C)CO)S2(=O)=O	i	i	nt	i	i	i
COCC(=O)Nc1ccc2c(c1)C(=O)N(C)C[C@@H](OC)[C@@H](C)CN(Cc1ccccc1F)[C@@H](C)CO2	i	i	nt	i	i	i
C[C@@H]1CCCCO[C@@H](CN(C)C(=O)NC2CCCCC2)[C@H](C)CN([C@H](C)CO)C(=O)c2cc(NC(=O)NC3CCCCC3)ccc2O1	i	i	nt	nt	nt	i
O=C1N[C@@H](Cc2ccccc2)COCc2cn(nn2)CC[C@H]1Cc1ccc(Cl)cc1	i	nt	nt	nt	nt	nt

Assay outcomes deposited in PubChem BioAssay by Broad Institute.
